Assay results published in ChEMBL document CHEMBL3616405 (J Med Chem, 2015).
Blank lines part the entries; values can stand above or below the molecule they belong to.

Columns and labels:
[1] = Mean residence time in Gottingen mini pig at 1 nmol/kg, sc; format: ADME, organism-based, Sus scrofa; details: Gottingen minipig, in vivo
Summary of the method: (§1)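 Göttingen mini-pigs received a single i.v. or s.c. dose, sized to individual body weight. Twelve blood samples were taken up to 288 h into ice-cooled EDTA tubes, then centrifuged at 4 °C. Plasma was frozen until GLP-1 analogue was measured by ELISA or LC/MS. Cl, Vz, T1/2, Tmax, MRT and F came from noncompartmental analysis.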

[2] = Half life in Gottingen mini pig at 0.5 nmol/kg, iv; format: ADME, organism-based, Sus scrofa; details: Gottingen minipig, in vivo; summary of the method: as §1
[3] = Clearance in Gottingen mini pig at 0.5 nmol/kg, iv; format: ADME, organism-based, Sus scrofa; details: Gottingen minipig, in vivo; summary of the method: as §1
[4] = Apparent volume of distribution in Gottingen mini pig at 0.5 nmol/kg, iv; format: ADME, organism-based, Sus scrofa; details: Gottingen minipig, in vivo, read-out: Vz; summary of the method: as §1
[5] = Bioavailability in Gottingen mini pig at 1 nmol/kg, sc; format: ADME, organism-based, Sus scrofa; details: Gottingen minipig, in vivo; summary of the method: as §1
[6] = molecular target: Albumin (Homo sapiens, UniProt P02768); test: Binding affinity to human serum albumin at 100 uM by analytical ultracentrifugation analysis relative to liraglutide; format: ADME; details: isolated protein
Summary of the method: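 Sedimentation-velocity analytical ultracentrifugation of 100 μM analogue with 10 μM purified monomeric HSA in PBS, pH 7.4, at 20 °C and 40 000 rpm, read at 250 nm. Free fraction Φ = c_free/(c_tot − c_HSA). Three experiments were averaged, with SD.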

[7] = system: Sus scrofa; test: Mean residence time in Gottingen mini pig at 2 nmol/kg, sc; format: ADME, organism-based; details: in vivo; summary of the method: as §1
[8] = species on record: Homo sapiens; test: Half life in human; format: ADME, organism-based; details: in vivo
[9] = system: Sus scrofa; test: Clearance in Gottingen mini pig at 2 nmol/kg, iv; format: ADME, organism-based; details: in vivo; summary of the method: as §1
[10] = system: Sus scrofa; test: Apparent volume of distribution in Gottingen mini pig at 2 nmol/kg, iv; format: ADME, organism-based; details: in vivo; summary of the method: as §1
[11] = system: Sus scrofa; test: Bioavailability in Gottingen mini pig at 2 nmol/kg, sc; format: ADME, organism-based; details: in vivo; summary of the method: as §1
[12] = system: Sus scrofa; test: Half life in Gottingen mini pig at 2 nmol/kg, iv; format: ADME, organism-based; details: in vivo; summary of the method: as §1
[13] = molecular target: Mus musculus; test: Antihyperglycaemic activity in sc dosed db/db mouse assessed as reduction of blood glucose level up to 48 hrs by glucose oxidase method; format: functional, organism-based
Summary of the method: (§2)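 Male db/db mice (10–12 weeks old, blood glucose above 10 mM), group-housed, fed chow and acidified water ad libitum. Doses of 0.3–100 nmol/kg were given s.c. at 6 mL/kg in 50 mM phosphate with 0.05% Tween 80, pH 8. Tail-tip capillary blood glucose was measured by glucose oxidase at 0, 1, 2, 3, 6, 24 and 48 h. […] Values are mean ± SEM.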

[14] = system: Sus scrofa; test: Tmax in Gottingen mini pig at 2 nmol/kg, sc; format: ADME, organism-based; details: in vivo; summary of the method: as §1
[15] = system: Mus musculus; test: Antiobesity activity in sc dosed db/db mouse assessed as reduction of body weight; format: functional, organism-based
[16] = system: Mus musculus; test: Antihyperglycaemic activity in sc dosed db/db mouse assessed as reduction of blood glucose level by glucose oxidase method; format: functional, organism-based; summary of the method: as §2
[17] = molecular target: T1, Glucagon-like peptide 1 receptor (Homo sapiens, UniProt P43220); test: Displacement of [125I]-GLP1 from human GLP1 receptor expressed in BHK cells after 2 hrs in presence of 2% human serum albumin; format: cell-based
[18] = molecular target: T1, Glucagon-like peptide 1 receptor; test: Agonist activity at human GLP1 receptor expressed in BHK cells after 3 hrs by CRE firefly luciferase reporter gene assay in absence of human serum albumin; format: functional, cell-based
[19] = molecular target: T1, Glucagon-like peptide 1 receptor; test: Displacement of [125I]-GLP1 from human GLP1 receptor expressed in BHK cells after 2 hrs in absence of human serum albumin; format: cell-based

T1 sequence (P43220 whole entry): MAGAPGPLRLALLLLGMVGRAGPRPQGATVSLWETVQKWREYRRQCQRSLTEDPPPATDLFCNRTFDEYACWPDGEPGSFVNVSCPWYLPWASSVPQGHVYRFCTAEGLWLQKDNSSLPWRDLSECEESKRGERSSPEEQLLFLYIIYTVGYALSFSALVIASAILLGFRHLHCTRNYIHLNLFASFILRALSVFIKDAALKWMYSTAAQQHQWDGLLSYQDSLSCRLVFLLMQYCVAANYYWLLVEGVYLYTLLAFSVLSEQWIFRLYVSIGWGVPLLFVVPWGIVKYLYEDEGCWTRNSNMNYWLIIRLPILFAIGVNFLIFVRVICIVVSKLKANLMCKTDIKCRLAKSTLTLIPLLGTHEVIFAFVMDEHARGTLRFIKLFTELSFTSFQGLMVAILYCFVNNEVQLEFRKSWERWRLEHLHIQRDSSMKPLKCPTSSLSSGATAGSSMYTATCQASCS
Albumin, sequence (P02768 whole entry): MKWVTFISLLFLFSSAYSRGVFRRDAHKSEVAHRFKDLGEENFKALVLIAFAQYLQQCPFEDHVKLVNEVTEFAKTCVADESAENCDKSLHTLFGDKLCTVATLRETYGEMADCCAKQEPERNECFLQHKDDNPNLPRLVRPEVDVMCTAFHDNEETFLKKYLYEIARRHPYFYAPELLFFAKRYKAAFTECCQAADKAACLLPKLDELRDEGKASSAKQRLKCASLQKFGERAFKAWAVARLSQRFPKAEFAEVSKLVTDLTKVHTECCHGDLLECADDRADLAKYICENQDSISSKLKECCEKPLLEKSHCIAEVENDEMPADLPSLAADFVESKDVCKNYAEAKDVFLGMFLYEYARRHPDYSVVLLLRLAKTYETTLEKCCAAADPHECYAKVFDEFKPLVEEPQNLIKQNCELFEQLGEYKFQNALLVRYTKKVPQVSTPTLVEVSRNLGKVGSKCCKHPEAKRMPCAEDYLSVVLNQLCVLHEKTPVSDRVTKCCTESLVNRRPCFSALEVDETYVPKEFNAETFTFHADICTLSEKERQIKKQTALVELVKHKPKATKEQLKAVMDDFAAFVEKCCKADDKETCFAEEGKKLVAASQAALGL

- MRT [1]: 23 h
- half-life [2]: 12.4 h
- clearance [3]: 3.8 mL/h/kg
- Vd [4]: 0.0674 L/kg
- bioavailability [5]: 66%
Molecule: CCCCCCCCCCCCCCCC(=O)N[C@@H](CCC(=O)NCCCC[C@H](NC(=O)[C@H](C)NC(=O)[C@H](C)NC(=O)[C@H](CCC(N)=O)NC(=O)CNC(=O)[C@H](CCC(=O)O)NC(=O)[C@H](CC(C)C)NC(=O)[C@H](Cc1ccc(O)cc1)NC(=O)[C@H](CO)NC(=O)[C@H](CO)NC(=O)[C@@H](NC(=O)[C@H](CC(=O)O)NC(=O)[C@H](CO)NC(=O)[C@@H](NC(=O)[C@H](Cc1ccccc1)NC(=O)[C@@H](NC(=O)CNC(=O)[C@H](CCC(=O)O)NC(=O)[C@H](C)NC(=O)[C@@H](N)Cc1cnc[nH]1)[C@@H](C)O)[C@@H](C)O)C(C)C)C(=O)N[C@@H](CCC(=O)O)C(=O)N[C@@H](Cc1ccccc1)C(=O)N[C@H](C(=O)N[C@@H](C)C(=O)N[C@@H](Cc1c[nH]c2ccccc12)C(=O)N[C@@H](CC(C)C)C(=O)N[C@H](C(=O)N[C@@H](CCCNC(=N)N)C(=O)NCC(=O)N[C@@H](CCCNC(=N)N)C(=O)NCC(=O)O)C(C)C)[C@@H](C)CC)C(=O)O [LIRAGLUTIDE]

- Activity [6]: Not Active
Molecule: CC[C@H](C)[C@H](NC(=O)[C@H](Cc1ccccc1)NC(=O)[C@H](CCC(=O)O)NC(=O)[C@H](CCCCNC(=O)COCCOCCNC(=O)COCCOCCNC(=O)CC[C@H](NC(=O)CCCCCCCCCCCCCCCCC(=O)O)C(=O)O)NC(=O)[C@H](C)NC(=O)[C@H](C)NC(=O)[C@H](CCC(N)=O)NC(=O)CNC(=O)[C@H](CCC(=O)O)NC(=O)[C@H](CC(C)C)NC(=O)[C@H](Cc1ccc(O)cc1)NC(=O)[C@H](CO)NC(=O)[C@H](CO)NC(=O)[C@@H](NC(=O)[C@H](CC(=O)O)NC(=O)[C@H](CO)NC(=O)[C@@H](NC(=O)[C@H](Cc1ccccc1)NC(=O)[C@@H](NC(=O)CNC(=O)[C@H](CCC(=O)O)NC(=O)[C@H](C)NC(=O)[C@@H](N)Cc1c[nH]cn1)[C@@H](C)O)[C@@H](C)O)C(C)C)C(=O)N[C@@H](C)C(=O)N[C@@H](Cc1c[nH]c2ccccc12)C(=O)N[C@@H](CC(C)C)C(=O)N[C@H](C(=O)N[C@@H](CCCNC(=N)N)C(=O)NCC(=O)N[C@@H](CCCNC(=N)N)C(=O)NCC(=O)O)C(C)C

- MRT [7]: 63.6 h
- t1/2 [8]: 165 h
- CL [9]: 1.6 mL/h/kg
- Vz [10]: 0.1019 L/kg
- F [11]: 94%
- t1/2 [12]: 46.1 h
- EC50 [13]: < 2 nmol/kg
- Tmax [14]: 12 h
Molecule: SEMAGLUTIDE [listing 1 of 2 here]

- Activity [16]: Dose-dependent effect
Molecule: SEMAGLUTIDE [listing 2 of 2 here]
- Activity [15]: Dose-dependent effect

- IC50 [17]: 24.8 nM
- EC50 [18]: 0.0244 nM
- IC50 [19]: 0.21 nM
Molecule: CC[C@H](C)[C@H](NC(=O)[C@H](Cc1ccccc1)NC(=O)[C@H](CCC(=O)O)NC(=O)[C@H](CCCCNC(=O)COCCOCCNC(=O)COCCOCCNC(=O)CC[C@H](NC(=O)CCCCCCCCCCCCCCCCCCCCC(=O)O)C(=O)O)NC(=O)[C@H](C)NC(=O)[C@H](C)NC(=O)[C@H](CCC(N)=O)NC(=O)CNC(=O)[C@H](CCC(=O)O)NC(=O)[C@H](CC(C)C)NC(=O)[C@H](Cc1ccc(O)cc1)NC(=O)[C@H](CO)NC(=O)[C@H](CO)NC(=O)[C@@H](NC(=O)[C@H](CC(=O)O)NC(=O)[C@H](CO)NC(=O)[C@@H](NC(=O)[C@H](Cc1ccccc1)NC(=O)[C@@H](NC(=O)CNC(=O)[C@H](CCC(=O)O)NC(=O)C(C)(C)NC(=O)[C@@H](N)Cc1c[nH]cn1)[C@@H](C)O)[C@@H](C)O)C(C)C)C(=O)N[C@@H](C)C(=O)N[C@@H](Cc1c[nH]c2ccccc12)C(=O)N[C@@H](CC(C)C)C(=O)N[C@H](C(=O)N[C@@H](CCCNC(=N)N)C(=O)NCC(=O)N[C@@H](CCCNC(=N)N)C(=O)NCC(=O)O)C(C)C

- IC50 ([17]; bhk): 0.22 nM
- EC50 ([18]; bhk): 0.0043 nM
- IC50 ([19]; bhk): 0.03 nM
Molecule: CCCCCCCCCCCCCCCC(=O)N[C@@H](CCC(=O)NCCOCCOCC(=O)NCCOCCOCC(=O)NCCOCCOCC(=O)NCCCC[C@H](NC(=O)[C@H](C)NC(=O)[C@H](C)NC(=O)[C@H](CCC(N)=O)NC(=O)CNC(=O)[C@H](CCC(=O)O)NC(=O)[C@H](CC(C)C)NC(=O)[C@H](Cc1ccc(O)cc1)NC(=O)[C@H](CO)NC(=O)[C@H](CO)NC(=O)[C@@H](NC(=O)[C@H](CC(=O)O)NC(=O)[C@H](CO)NC(=O)[C@@H](NC(=O)[C@H](Cc1ccccc1)NC(=O)[C@@H](NC(=O)CNC(=O)[C@H](CCC(=O)O)NC(=O)C(C)(C)NC(=O)[C@@H](N)Cc1c[nH]cn1)[C@@H](C)O)[C@@H](C)O)C(C)C)C(=O)N[C@@H](CCC(=O)O)C(=O)N[C@@H](Cc1ccccc1)C(=O)N[C@H](C(=O)N[C@@H](C)C(=O)N[C@@H](Cc1c[nH]c2ccccc12)C(=O)N[C@@H](CC(C)C)C(=O)N[C@H](C(=O)N[C@@H](CCCNC(=N)N)C(=O)NCC(=O)N[C@@H](CCCNC(=N)N)C(=O)NCC(=O)O)C(C)C)[C@@H](C)CC)C(=O)O

- IC50 [17]: 20.5 nM
- EC50 [18]: 0.0086 nM
- IC50 [19]: 0.94 nM
Molecule: CC[C@H](C)[C@H](NC(=O)[C@H](Cc1ccccc1)NC(=O)[C@H](CCC(=O)O)NC(=O)[C@H](CCCCNC(=O)COCCOCCNC(=O)COCCOCCNC(=O)CC[C@H](NC(=O)CCCCCCCCCCCCCCC(=O)O)C(=O)O)NC(=O)[C@H](C)NC(=O)[C@H](C)NC(=O)[C@H](CCC(N)=O)NC(=O)CNC(=O)[C@H](CCC(=O)O)NC(=O)[C@H](CC(C)C)NC(=O)[C@H](Cc1ccc(O)cc1)NC(=O)[C@H](CO)NC(=O)[C@H](CO)NC(=O)[C@@H](NC(=O)[C@H](CC(=O)O)NC(=O)[C@H](CO)NC(=O)[C@@H](NC(=O)[C@H](Cc1ccccc1)NC(=O)[C@@H](NC(=O)CNC(=O)[C@H](CCC(=O)O)NC(=O)C(C)(C)NC(=O)[C@@H](N)Cc1c[nH]cn1)[C@@H](C)O)[C@@H](C)O)C(C)C)C(=O)N[C@@H](C)C(=O)N[C@@H](Cc1c[nH]c2ccccc12)C(=O)N[C@@H](CC(C)C)C(=O)N[C@H](C(=O)N[C@@H](CCCNC(=N)N)C(=O)NCC(=O)N[C@@H](CCCNC(=N)N)C(=O)NCC(=O)O)C(C)C
